We go through 5 compounds from paper PMC11370311 (Cell reports, 2024).

One assay deals with SND1. Briefly: GFP-Trap IP-MS of GFP-RMET. Format: cell-based, human. To be noted: HEK293T, with vs without AdOx, 3 days, label-free MS. In a few lines:
(§1)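 HEK293T cells at 80% confluence were transfected with GFP-RMET using lipofectamine 2000. Half the cells got 25uM AdOx for 3 days. Lysis was in mild buffer (10 mM Tris/Cl pH 7.5, 150 mM NaCl, 0.5 mM EDTA, 0.5% NP-40) with protease inhibitors, then sonication and clearing. GFP-trap agarose ran 2 h at 4°C, followed by washing, elution, gel and LC-MS. Peptide counts per protein were taken at 1% protein FDR, 2 peptides minimum, and 0.1% peptide FDR.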

A further assay relates to SMN. Briefly: GFP-Trap IP-MS of GFP-RMET. Format: cell-based, human. To be noted: HEK293T, with vs without AdOx, 3 days, label-free MS. An outline of the steps: as §1
A further assay concerns PRMT1. Description: GFP-Trap IP-MS of GFP-RMET. Format: cell-based, human. The note with it: HEK293T, AdOx-treated, 3 days, label-free MS. An outline of the steps: (§2)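 HEK293T cells were transfected with GFP-RMET; half were treated with 25uM AdOx for 3 days. Cells were lysed in mild NP-40 buffer with protease inhibitors and sonicated, and cleared lysate was captured on GFP-trap agarose 2 h at 4°C. Eluates were gel-separated and the excised bands analysed by nanoLC-MS/MS on an Orbitrap Fusion. Sequest HT searching used 10 ppm MS and 0.6 Da MS/MS tolerance, with 1% protein FDR (2 peptides) and 0.1% peptide FDR. Peptide counts per protein were reported.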

Another assay concerns PRMT5. Description: GFP-Trap IP-MS of GFP-RMET. Format: cell-based, human. The note with it: HEK293T, AdOx-treated, 3 days, label-free MS. In a few lines:
as §2

For another assay, the system named is MEP50. Briefly: GFP-Trap IP-MS of GFP-RMET. The format is cell-based, human. To be noted: HEK293T, AdOx-treated, 3 days, label-free MS. An outline of the steps:
as §2

The subject of another assay is RIOK1. Briefly: GFP-Trap IP-MS of GFP-RMET. Format: cell-based, human. The note with it: HEK293T, AdOx-treated, 3 days, label-free MS. An outline of the steps:
as §2

The test system of another assay is GST-SART3(HAT) (N + C). Description: Biotinylated GAR peptide pull-down of GST-SART3. Format: binding. To be noted: 2 μg GST-tagged protein, 1h at 4°C, western blot, repeated three times. An outline of the steps: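 Streptavidin beads loaded with biotinylated GAR peptides (1 h, 4°C, rocking): fibrillarin unmethylated, ADMA or SDMA; coilin unmethylated, or SDMA at Arg 1–3 or 3–5. After 3 washes in mild lysis buffer (10 mM Tris/Cl pH 7.5, 0.5 mM EDTA, 0.5% NP-40), beads took 2 μg GST protein for 1 h at 4°C with rocking. Coilin pull-downs also ran in RIPA. Bound protein was eluted and read by western blot.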

Assay [1] has as its system interaction between GFP-SART3 and endogenous fibrillarin. Briefly: Co-IP of GFP-SART3 with endogenous fibrillarin. The format is cell-based, human. The note with it: HEK293T; 3 days; 10uM EPZ015666 or 1uM MS023; IP/western blot. An outline of the steps:
(§3)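 HEK293T cells were grown at 37°C in DMEM with 10% FBS and 1% antibiotic-antimycotic, then transfected at 80% confluence using lipofectamine 2000. They were treated with 10uM EPZ015666 (PRMT5) or 1uM MS023 (PRMT1) for 3 days. Lysates were made in mild buffer (10mM Tris pH 7.5, 150mM NaCl, 0.5mM EDTA, 0.5% NP-40, protease inhibitors). Anti-GFP on Protein A/G beads was incubated with lysate 2 h at 4°C, then SDS-PAGE, PVDF, ECL western.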
For orientation: Immunoblotting shows a protein as a band on a membrane.

For assay [2], the system named is interaction between GFP-SART3 and endogenous coilin. Description: Co-IP of GFP-SART3 with endogenous coilin. The note with it: HEK293T; 3 days; 10uM EPZ015666 or 1uM MS023; IP/western blot. Format: cell-based, human. An outline of the steps: as §3
Assay [3] has as its system interaction between SART3 and the representative spliceosomal proteins. Briefly: Co-IP of GFP-SART3 with representative spliceosomal proteins. Format: cell-based, human. The note with it: HeLa, 10uM EPZ015666, 3 days, IP/western blot. An outline of the steps: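 HeLa SART3-KO clones were made by lentiCRISPRv2 and blasticidin 10 μg/mL, then single-cell cloned. They were restored by lentiviral GFP-SART3 (WT, Y112A or W377A) with puromycin 2 μg/mL selection. Lysates in mild NP-40 buffer were incubated with anti-GFP on Protein A/G beads, 2 h at 4°C, washed three times and boiled. Partners were detected by SDS-PAGE/PVDF western with HRP secondary and ECL on X-ray film.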

Take `Nc1ncnc2c1ncn2C(C=O)OC(C=O)CO` (stereo not shown) [AdOx]: in the assay with SND1, the “enrichment of SND1 as RMET binder” value is given as “selectively enriched as RMET binders, exclusively in cells that were not treated with AdOx”. Besides, the “enrichment of SMN as RMET binder” value in the assay with SMN was “selectively enriched as RMET binders, exclusively in cells that were not treated with AdOx”. Also, in the assay on PRMT1, the “enrichment of PRMT1 with RMET” value was “relatively enriched”. In the assay on PRMT5, the “enrichment of PRMT5 with RMET” value is “relatively enriched”. In the assay with MEP50, the “enrichment of MEP50 with RMET” value is listed as “relatively enriched”. Besides, the “enrichment of RIOK1 with RMET” value with RIOK1 is recorded as “relatively enriched”.

Take “GGRGRGGGFRGRGRGGGG-Biotin [unmethylated]”: in the assay with GST-SART3(HAT) (N + C) (biotinylated fibrillarin GAR peptides, streptavidin beads, mild buffer (150 mM NaCl)), the “pull-down of GST-SART3(HAT) by fibrillarin GAR peptide” value is recorded as “only the SDMA-modified peptide pulled down GST-SART3(HAT)”.

Consider “Biotin-AKGRGMRG[Rme2s]G[Rme2s]G[Rme2s]GHP-Amide”, for which, in the assay with GST-SART3(HAT) (N + C) (biotinylated coilin GAR peptides, mild buffer (300 mM NaCl)), the “binding of coilin GAR peptide to GST-SART3(HAT)” value was “strong interaction”.

Turning to `CC(C)Oc1ccc(-c2c[nH]cc2CN(C)CCN)cc1` [MS023], in assay [1], the “interaction between GFP-SART3 and endogenous fibrillarin” value is “this reduced interaction was not observed”. The “interaction between GFP-SART3 and endogenous coilin” value in assay [2] is listed as “this reduced interaction was not observed”.

For the compound `O=C(NC[C@H](O)CN1CCc2ccccc2C1)c1cc(NC2COC2)ncn1` [EPZ015666], the “interaction between GFP-SART3 and endogenous fibrillarin” value in [1] is recorded as “reduced the interaction”. The “interaction between GFP-SART3 and endogenous coilin” value in assay [2] is on record as “reduced the interaction”. Moreover, the “interaction between SART3 and representative spliceosomal proteins” value in [3] was “inhibits the interaction”.
